Laboratory results published in ChEMBL document CHEMBL1287651, “Synthesis and in vitro antibacterial activity of fluoroquinolone derivatives containing 3-(N'-alkoxycarbamimidoyl)-4-(alkoxyimino) pyrrolidines” (2010).
Converted amounts (≈) assume the structure as drawn.

Experiments:
Format in all cases: functional
[1] = tested on: Staphylococcus aureus; assay: Antibacterial activity against methicillin-sensitive Staphylococcus aureus 08-2 after 18 to 24 hrs by twofold serial dilution method
Method in brief: (§1)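 Standard twofold serial agar dilution method on agar media for MIC determination. Screened against representative Gram-positive and Gram-negative strains. Levofloxacin and GMFX served as control drugs.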

[2] = tested on: Staphylococcus epidermidis; assay: Antibacterial activity against methicillin-resistant Staphylococcus epidermidis 09-3 after 18 to 24 hrs by twofold serial dilution method; method in brief: as §1
[3] = tested on: Enterococcus faecium; assay: Antibacterial activity against Enterococcus faecium 08-2 after 18 to 24 hrs by twofold serial dilution method
Method in brief: (§2)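 MIC determined by the standard twofold serial dilution method on agar media, screening against Gram-positive and Gram-negative strains. Levofloxacin and gemifloxacin were run alongside as reference drugs.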

[4] = tested on: Pseudomonas aeruginosa; assay: Antibacterial activity against Pseudomonas aeruginosa 09-33 after 18 to 24 hrs by twofold serial dilution method; method in brief: as §2
[5] = tested on: Pseudomonas aeruginosa; assay: Antibacterial activity against Pseudomonas aeruginosa ATCC 27853 after 18 to 24 hrs by twofold serial dilution method; method in brief: as §2
[6] = tested on: Pseudomonas aeruginosa; assay: Antibacterial activity against Pseudomonas aeruginosa 09-34 after 18 to 24 hrs by twofold serial dilution method; method in brief: as §2
[7] = tested on: Klebsiella pneumoniae; assay: Antibacterial activity against Klebsiella pneumoniae 09-21 after 18 to 24 hrs by twofold serial dilution method; method in brief: as §2
[8] = tested on: Streptococcus pneumoniae; assay: Antibacterial activity against Streptococcus pneumoniae 08-2 after 18 to 24 hrs by twofold serial dilution method; method in brief: as §2
[9] = tested on: Staphylococcus aureus; assay: Antibacterial activity against methicillin-resistant Staphylococcus aureus 08-1 after 18 to 24 hrs by twofold serial dilution method; method in brief: as §1
[10] = tested on: Enterococcus faecalis; assay: Antibacterial activity against Enterococcus faecalis 08-12 after 18 to 24 hrs by twofold serial dilution method; method in brief: as §2
[11] = tested on: Klebsiella pneumoniae; assay: Antibacterial activity against Klebsiella pneumoniae 09-23 after 18 to 24 hrs by twofold serial dilution method; method in brief: as §2
[12] = tested on: Staphylococcus epidermidis; assay: Antibacterial activity against methicillin-sensitive Staphylococcus epidermidis 09-3 after 18 to 24 hrs by twofold serial dilution method; method in brief: as §1
[13] = tested on: Enterococcus faecalis; assay: Antibacterial activity against Enterococcus faecalis 08-10 after 18 to 24 hrs by twofold serial dilution method; method in brief: as §2
[14] = tested on: Staphylococcus epidermidis; assay: Antibacterial activity against methicillin-resistant Staphylococcus epidermidis 09-4 after 18 to 24 hrs by twofold serial dilution method; method in brief: as §1
[15] = tested on: Escherichia coli; assay: Antibacterial activity against Escherichia coli 08-21 after 18 to 24 hrs by twofold serial dilution method; method in brief: as §2
[16] = tested on: Escherichia coli; assay: Antibacterial activity against Escherichia coli 08-22 after 18 to 24 hrs by twofold serial dilution method; method in brief: as §2
[17] = tested on: Pseudomonas aeruginosa; assay: Antibacterial activity against Pseudomonas aeruginosa 09-35 after 18 to 24 hrs by twofold serial dilution method; method in brief: as §2
[18] = tested on: Staphylococcus epidermidis; assay: Antibacterial activity against methicillin-sensitive Staphylococcus epidermidis 09-6 after 18 to 24 hrs by twofold serial dilution method; method in brief: as §1
[19] = tested on: Klebsiella pneumoniae; assay: Antibacterial activity against Klebsiella pneumoniae 09-22 after 18 to 24 hrs by twofold serial dilution method; method in brief: as §2
[20] = tested on: Escherichia coli; assay: Antibacterial activity against Escherichia coli ATCC 25922 after 18 to 24 hrs by twofold serial dilution method; method in brief: as §2
[21] = tested on: Streptococcus pneumoniae; assay: Antibacterial activity against Streptococcus pneumoniae 08-4 after 18 to 24 hrs by twofold serial dilution method; method in brief: as §2
[22] = tested on: Staphylococcus epidermidis; assay: Antibacterial activity against methicillin-resistant Staphylococcus epidermidis 09-2 after 18 to 24 hrs by twofold serial dilution method; method in brief: as §1
[23] = tested on: Pseudomonas aeruginosa; assay: Antibacterial activity against Pseudomonas aeruginosa 09-32 after 18 to 24 hrs by twofold serial dilution method; method in brief: as §2
[24] = tested on: Enterococcus faecium; assay: Antibacterial activity against Enterococcus faecium 08-7 after 18 to 24 hrs by twofold serial dilution method; method in brief: as §2
[25] = tested on: Staphylococcus aureus; assay: Antibacterial activity against Staphylococcus aureus ATCC […] after 18 to 24 hrs by twofold serial dilution method; method in brief: as §2

SMILES | MIC [1] [µg/mL] | MIC [2] [µg/mL] | MIC [3] [µg/mL] | MIC [5] [µg/mL] | MIC [7] [µg/mL] | MIC [9] [µg/mL] | MIC [10] [µg/mL] | MIC [11] [µg/mL] | MIC [12] [µg/mL] | MIC [13] [µg/mL] | MIC [14] [µg/mL] | MIC [15] [µg/mL] | MIC [16] [µg/mL] | MIC [17] [µg/mL] | MIC [18] [µg/mL] | MIC [19] [µg/mL] | MIC [20] [µg/mL] | MIC [22] [µg/mL] | MIC [23] [µg/mL] | MIC [24] [µg/mL] | further results
CCO/N=C(/N)C1CN(c2c(F)cc3c(=O)c(C(=O)O)cn(C4CC4)c3c2OC)C/C1=N\OC (stereo unspecified) | 0.25 (≈ 0.526 µM) | 0.125 (≈ 0.263 µM) | > 128 | 128 (≈ 269 µM) | > 128 | 0.25 (≈ 0.526 µM) | 128 (≈ 269 µM) | > 128 | 0.25 (≈ 0.526 µM) | > 128 | 0.125 (≈ 0.263 µM) | > 128 | > 128 | > 128 | 0.25 (≈ 0.526 µM) | 8 (≈ 16.8 µM) | 128 (≈ 269 µM) | 0.5 (≈ 1.05 µM) | > 128 | > 128 | MIC [4]: > 128 µg/mL; MIC [6]: > 128 µg/mL; MIC [8]: 32 µg/mL (≈ 67.3 µM); MIC [21]: 2 µg/mL (≈ 4.21 µM); MIC [25]: 0.25 µg/mL (≈ 0.526 µM)
CCn1cc(C(=O)O)c(=O)c2cc(F)c(N3C/C(=N\OC)C(/C(N)=N\OC)C3)c(F)c21 (stereo unspecified) | 0.25 (≈ 0.572 µM) | 0.25 (≈ 0.572 µM) | > 128 | 128 (≈ 293 µM) | > 128 | 0.25 (≈ 0.572 µM) | > 128 | > 128 | 0.25 (≈ 0.572 µM) | > 128 | 0.25 (≈ 0.572 µM) | > 128 | > 128 | > 128 | 0.5 (≈ 1.14 µM) | 1 (≈ 2.29 µM) | 128 (≈ 293 µM) | 2 (≈ 4.57 µM) | > 128 | > 128 | MIC [4]: > 128 µg/mL; MIC [6]: > 128 µg/mL; MIC [8]: 1 µg/mL (≈ 2.29 µM); MIC [21]: 1 µg/mL (≈ 2.29 µM); MIC [25]: 0.25 µg/mL (≈ 0.572 µM)
CO/N=C1\CN(c2c(F)cc3c(=O)c(C(=O)O)cn(CCF)c3c2F)CC1/C(N)=N\O (stereo unspecified) | > 128 | 1 (≈ 2.27 µM) | > 128 | > 128 | > 128 | 1 (≈ 2.27 µM) | > 128 | > 128 | 0.5 (≈ 1.13 µM) | > 128 | 0.5 (≈ 1.13 µM) | > 128 | > 128 | > 128 | 1 (≈ 2.27 µM) | > 128 | > 128 | > 128 | > 128 | > 128 | MIC [4]: > 128 µg/mL; MIC [6]: > 128 µg/mL; MIC [8]: 1 µg/mL (≈ 2.27 µM); MIC [21]: > 128 µg/mL; MIC [25]: 1 µg/mL (≈ 2.27 µM)
CCO/N=C(/N)C1CN(c2c(F)cc3c(=O)c(C(=O)O)cn(CC)c3c2F)C/C1=N\OC (stereo unspecified) | 0.25 (≈ 0.554 µM) | 0.125 (≈ 0.277 µM) | > 128 | > 128 | > 128 | 0.25 (≈ 0.554 µM) | > 128 | > 128 | 0.25 (≈ 0.554 µM) | > 128 | 0.125 (≈ 0.277 µM) | > 128 | > 128 | > 128 | 0.25 (≈ 0.554 µM) | 1 (≈ 2.22 µM) | > 128 | 0.5 (≈ 1.11 µM) | > 128 | > 128 | MIC [4]: > 128 µg/mL; MIC [6]: > 128 µg/mL; MIC [8]: 16 µg/mL (≈ 35.4 µM); MIC [21]: 0.5 µg/mL (≈ 1.11 µM); MIC [25]: 0.125 µg/mL (≈ 0.277 µM)
CCO/N=C1\CN(c2nc3c(cc2F)c(=O)c(C(=O)O)cn3-c2ccc(F)cc2F)CC1/C(N)=N\OCC (stereo unspecified) | 0.06 (≈ 0.113 µM) | 0.06 (≈ 0.113 µM) | 128 (≈ 240 µM) | 64 (≈ 120 µM) | 16 (≈ 30 µM) | 32 (≈ 60.1 µM) | 128 (≈ 240 µM) | 128 (≈ 240 µM) | 32 (≈ 60.1 µM) | 128 (≈ 240 µM) | 64 (≈ 120 µM) | 128 (≈ 240 µM) | 128 (≈ 240 µM) | 128 (≈ 240 µM) | 32 (≈ 60.1 µM) | 128 (≈ 240 µM) | 16 (≈ 30 µM) | 0.06 (≈ 0.113 µM) | 128 (≈ 240 µM) | 128 (≈ 240 µM) | MIC [4]: 128 µg/mL (≈ 240 µM); MIC [6]: 128 µg/mL (≈ 240 µM); MIC [8]: 128 µg/mL (≈ 240 µM); MIC [21]: 128 µg/mL (≈ 240 µM); MIC [25]: 0.06 µg/mL (≈ 0.113 µM)
C[C@H]1COc2c(N3CCN(C)CC3)c(F)cc3c(=O)c(C(=O)O)cn1c23.C[C@H]1COc2c(N3CCN(C)CC3)c(F)cc3c(=O)c(C(=O)O)cn1c23.O [LEVOFLOXACIN] | 0.06 | 0.25 | 8 | 0.5 | 8 | 0.125 | 4 | 8 | 0.125 | 8 | 0.25 | 16 | 16 | 0.25 | 2 | 16 | 0.125 | 0.25 | 16 | 2 | MIC [25]: 0.06 µg/mL
